Laboratory results from ChEMBL document CHEMBL4513216, “Probing the Open Global Health Chemical Diversity Library for Multistage-Active Starting Points for Next-Generation Antimalarials” (ACS Infect Dis, 2020).

Assay: Toxicity liver stage against HepG2, at 10uM
Type: cell-based
Design: test concentration 10 uM, cell line HepG2-A16-CD81EGFP
Conditions: human, HepG2-A16-CD81EGFP cells; read-out: INHIBITION
Outline: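 Uninfected HepG2-A16-CD81EGFP cells, 3 × 10^3 per well, 1536-well, plated on prespotted compound at 10 μM final, parasite-free screening media added to match infected plates; puromycin 10 μM positive, DMSO 0.5% negative; run in parallel with 48 h PbLuc assay at 37 °C, 5% CO2; viability by CellTiter-Glo luminescence, normalized to controls.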

Row | SMILES | cytotoxicity at 10 µM [%]
1 | CS(=O)(=O)c1ccc(-c2ccccc2C(=O)O)cc1 | 0.238
2 | COCC(=O)Nc1cnc(N2CCCC2)nc1 | -5.93
3 | Cn1c2c(c(=O)n1C)CN(C(=O)c1ccco1)CCC2 | 10.5
4 | FC1(F)CCN(c2ccccc2)CC12CCN(c1ncccn1)C2 (stereo unspecified) | 3.71
5 | CCc1ncnc2c1CCN(c1ncc(F)cn1)CC2 | 7.86
6 | Cc1ccc(N2CCc3sc(C(=O)NCCN4CCCC4)cc32)nn1 | -2.19
7 | CCOCC1CN(C(=O)c2ccsc2)Cc2nn(C)cc21 (stereo unspecified) | 3.39
8 | COCC(=O)N1CCCn2c(CN3CCCC3=O)nnc2C1 | -123
9 | COc1nn(C)c2c1CCCN(C(=O)COc1ccccc1)C2 | 3.91
10 | COc1nn(C)c2c1CCCN(C(=O)c1ccc[nH]1)C2 | -0.966
11 | CCn1nnc2c1C(COC)CN(C(=O)Cc1ccccn1)C2 (stereo unspecified) | 4.64
12 | CN1CC2(CCNCC2)COc2ccccc2S1(=O)=O | 4.58
13 | Cc1ccsc1C(=O)N1CC(C(=O)NC(C)C)C2(CCOCC2)C1 (stereo unspecified) | -1.49
14 | CN(C(=O)Cn1nc(-c2ccccc2)ccc1=O)C1CCS(=O)(=O)C1 (stereo unspecified) | 1.82
15 | COc1cccc(-c2nc(C)c(C(=O)N[C@@H](C)C(=O)O)s2)c1 | 6.51
16 | CNC(=O)c1cc2c(nc1NC(C)C)CCN(C(=O)NC(C)C)CC2 | -0.0714
17 | Cc1nnn2c1COCC(CNC(=O)c1ccc3[nH]ccc3c1)C2 (stereo unspecified) | -10.7
18 | COCCCNS(=O)(=O)c1cccc(CSC)c1 | 11.9
19 | CC(C)=CCCC(C)(O)c1cc(C(N)=O)no1 (stereo unspecified) | 3.56
20 | CCN1CCN(c2nc(C(C)C)nc3c(C)nn(CC)c23)CC1 | -12.6
21 | c1cnc(Nc2ccc(C3CCCCN3)cn2)cn1 (stereo unspecified) | 1.24
22 | CCN1CCCC(NC(=O)CCn2c(C(F)F)cc3cccnc32)C1 (stereo unspecified) | -0.212
23 | Cc1nc(Nc2nnc(C)s2)cc(C2CCCN2C(C)C)n1 (stereo unspecified) | -23.9

Row | SMILES | cytotoxicity at 10 µM [%]
24 | CC(=O)N1CCC(c2nc(C)cc(-c3ccccc3C(=O)O)n2)CC1 | -28
25 | Cn1cc(NS(=O)(=O)CCOc2ccc(F)cc2)cn1 | -0.77
26 | Cc1cccc(C2CCCCCN2C(=O)c2cn(CC(N)=O)nn2)c1 (stereo unspecified) | 1.51
27 | O=C(CCc1nnc(-c2ccccc2)o1)N1CCCC1c1ccc[nH]1 (stereo unspecified) | -3.33
28 | COc1ccc(Cn2nc(C(N)=O)ccc2=O)c(Cl)c1 | 10.2
29 | O=S(=O)(c1cncc(F)c1)N1CCC2(CCOC2)C1 (stereo unspecified) | -0.872
30 | CNC(=O)c1cccc(CNC2CCCSc3ccccc32)c1 (stereo unspecified) | -2.64
31 | CC(=O)NCc1ccc(S(=O)(=O)NC(=O)c2ccc3c(c2)CCO3)s1 | 16.1
32 | CC(O)CCN(C)S(=O)(=O)Cc1ccc(Cl)c(Cl)c1 (stereo unspecified) | 3.92
33 | Cc1ccc2c(c1)N(C(=O)c1nccnc1N)CC(C)O2 (stereo unspecified) | -1.65
34 | Cc1nccc(CNC(=O)NCCC(=O)N2CCCc3ccccc32)n1 | -0.457
35 | CCCC(C)N(C)Cc1nnc(-c2ccc(Br)s2)o1 (stereo unspecified) | -1.16
36 | CC(C)Oc1ccccc1C(=O)NC1CC(=O)N(CC(F)(F)F)C1 (stereo unspecified) | 4.37
37 | Cc1cc(C)c2nc(C3CC3)cc(C(=O)N3CCCC3C(N)=O)c2c1 (stereo unspecified) | -1.11
38 | CC(NC(=O)CCn1cccn1)c1cn(-c2ccccc2)nn1 (stereo unspecified) | 0.554
39 | O=C(CCNC(=O)NC1CC1)NCc1ccccc1 | 8.12
40 | CNS(=O)(=O)c1cccc(CNc2ccc(C#N)cn2)c1 | -4.36
41 | O=C1CCN(C(=O)C2(c3ccc(F)cc3)CCCCC2)CCN1 | -7.4
42 | CCS(=O)(=O)N1CCC(Nc2ccc(C#N)cc2F)CC1 | 5.65
43 | CN(CCC#N)C(=O)CSc1cc(F)ccc1F | 13.2
44 | O=C(c1ccn(-c2ccccc2Cl)n1)N1CCCSCC1 | 4.22
45 | COc1ccc(NC(=O)c2ccoc2C)c(N2CCN(C(C)=O)CC2)n1 | -9.09
46 | CC(C)(C)OC(=O)NC(C)(C)c1noc(CSc2nncs2)n1 | 16.6

Row | SMILES | cytotoxicity at 10 µM [%]
47 | Cc1nc(C(=O)N(C)CC(=O)N(C)C)nn1-c1ccccc1C(C)C | -6.5
48 | Cc1nc2n(n1)CC(NCc1ccnc(-c3ccccc3)n1)CC2 (stereo unspecified) | -0.898
49 | O=C(Cc1ccc2c(c1)OCO2)N1CCCN(c2nccs2)CC1 | -11.9
50 | Cc1cc(NC(=O)CNc2cccc(C(=O)N3CCCC(O)C3)c2)no1 (stereo unspecified) | -2.21
51 | O=C(NC1CCN(C2CC2)CC1)c1[nH]nc(C2CC2)c1Cl | 2.64
52 | CC(NCC1CCN(CCO)CC1)c1cccnc1 (stereo unspecified) | -5.6
53 | O=C(NCCCO)Nc1cccc(C[S+]([O-])c2ccccc2)c1 (stereo unspecified) | 0.0964
54 | CC(C)n1nc2c(cc1=O)CN(Cc1ccc(-n3cccn3)cc1)CC2 | -145
55 | Cc1nc2sccn2c1CNc1cc(C(=O)O)ccc1F | 4.59
56 | O=C(CNC(=O)c1cnc2ccccc2c1O)NCCCn1ccnc1 | -5.28
57 | CCOc1cccc(CNC(=O)c2cnn(CC)c2C(F)(F)F)c1 | 11.7
58 | CN(C)c1cc(CNC(=O)NCC2(C)CCCS2)ccn1 (stereo unspecified) | 6.64
59 | c1cncc(-c2ccnn2CN2CCC3(CC2)OCCO3)c1 | 8.19
60 | CC(NC(=O)NCCc1nc(C(F)(F)F)cs1)C(=O)N(C)C (stereo unspecified) | 5.04
61 | COc1cccc(Cc2nnc(SC3CCOC3=O)o2)c1 (stereo unspecified) | 12.9
62 | COCCNC(=O)c1ccc(C)c(-n2cccc2)c1 | -3.06
63 | OCc1csc(N2CCCC(CO)(Cc3cccc(Cl)c3)C2)n1 (stereo unspecified) | 8.87
64 | CSCCC(=O)N1C[C@H](Nc2ccnc(C)n2)[C@@H](C(C)C)C1 | -1.13
65 | O=C(c1ccc2nccn2c1)N(CCO)Cc1ccccc1F | 5.27
66 | O=C(O)C1(Oc2cccc(F)c2)CCN(C2CCOCC2)CC1 | -7.16
67 | CCCN1CCN(C(=O)c2ccc3ccccc3n2)[C@H]2CS(=O)(=O)C[C@H]21 | -3.31
68 | Cc1ccc2[nH]c(=O)c(CN(C)Cc3cc(C4CC4)[nH]n3)cc2c1 | -3.07
69 | O=C(CCn1cc(Cl)cn1)N1CCCC(O)(CO)CC1 (stereo unspecified) | -145

Row | SMILES | cytotoxicity at 10 µM [%]
70 | COCCN(Cc1sccc1C)C(=O)c1c(O)cccc1F | -137
71 | CN(C)CCC1CN(C(=O)c2cccc3c2OCC3)CCO1 (stereo unspecified) | 2.13
72 | Cc1nnc(NC(=O)N2CCN(Cc3ccc(F)cc3)C(=O)C2)s1 | -0.392
73 | Cc1c(Cl)c(C(=O)N2C[C@@H](C(=O)O)[C@H](c3cccnc3)C2)nn1C | 6.21
74 | c1ccc(-c2cc(CN3CCCCCC3c3ccco3)on2)nc1 (stereo unspecified) | -6.19
75 | COc1cc(NC2CCN(C3CCS(=O)(=O)CC3)CC2)ncn1 | 1.64
76 | CNC(=O)[C@@H]1C[C@@H](N)CN1C(=O)CCSCc1ccccc1 | 6.7
77 | Cc1cnc(NCCCN2CCc3ccccc32)nc1 | 2.24
78 | COc1ccnc(N2C[C@@H](NS(=O)(=O)N(C)C)[C@H](C(C)C)C2)n1 | -144
79 | Cc1nc2c(c(N3CC=CC3)n1)CCN(Cc1ccoc1)CC2 | -6.51
80 | CC(C)n1ccnc1C1CCN(Cc2ccc(Cl)s2)CC1 | -7.09
81 | Cc1c[nH]c(CN(C)C(=O)C2CC(=O)N(Cc3ccncc3)C2)n1 (stereo unspecified) | 16.7
82 | CC(C)c1ccc(-c2nonc2N)cc1 | -3.25
83 | CC(C)CN(C)Cc1nc2c(cnn2C)c(=O)[nH]1 | -12.3
84 | CC(C)c1nnc(NC(=O)NC2CCN(Cc3ccccc3)C2)s1 (stereo unspecified) | -11.2
85 | NC(=O)Cn1cc(NC(=O)N2CCSCC2)cn1 | -9.95
86 | CNc1nc(CNC(=O)Nc2cccc(Cl)c2Cl)cs1 | -15.8
87 | Cn1ccnc1CN1CCN(Cc2noc(C3CC3)n2)CC1 | -1.85
88 | CC(=O)NCCNC(=O)CN1CCCCC1Cn1cncn1 (stereo unspecified) | 2.7
89 | CN(C)S(=O)(=O)CCCN1CCCC1c1noc(C2CC2)n1 (stereo unspecified) | -10.3
90 | Brc1cccc(-c2nnc(CNCCn3cccn3)o2)c1 | -9.59
91 | OC(CNCCn1cccn1)c1cccc(F)c1 (stereo unspecified) | -4.41
92 | Cc1nc(C)n(CC2CN(CCOc3ccccc3C#N)CCO2)n1 (stereo unspecified) | -7.45

Row | SMILES | cytotoxicity at 10 µM [%]
93 | Cc1nccn1C1CCCN(C(=O)c2cc(Cl)c3c(c2)OCO3)C1 (stereo unspecified) | -2.78
94 | CC(C)NC(=O)C1CCN(c2snc3ccccc23)CC1 | -8.18
95 | CCOc1ccc(Cl)c(C(=O)N(C)C)n1 | -11.3
96 | c1cnn(CC2CN(Cc3nc(-c4ccsc4)no3)CCO2)c1 (stereo unspecified) | -8.06
97 | O=C(c1ccc(O)cc1)N1C[C@@H]2OCCN(c3ncccn3)[C@@H]2C1 | 6.72
98 | Cc1noc(C)c1CN1CCn2cc(CN3CCCC3)nc2C1 | 5.37
99 | CN(C)C(=O)N1CC2(CCNCC2)c2cc(F)ccc21 | -79.9
100 | O=C(O)c1cc2c(nc1N1CCCC1)CCN(C1CCOCC1)CC2 | 3.02
101 | CC(C)CN1C[C@H]2CCN(c3ncccn3)CC[C@H]2S1(=O)=O | -11.2
102 | O=C(NC1CC1)[C@H]1C[C@H]2OCC[C@H]2N(Cc2ccc(F)cc2)C1 | 3.62
103 | CNC(=O)CN1CCOCC2(C1)CN(C(=O)C(C)C)CCO2 (stereo unspecified) | -0.182
104 | COCC1CC2(CCNCC2)CN1Cc1csc(C)n1 (stereo unspecified) | 5.77
105 | CO[C@@H]1CCN(C(=O)c2ccccn2)[C@H]1Cc1ccccc1 | 4.89
106 | Cc1ccc(CN2C[C@@H]3CCCO[C@@H]3[C@H](N(C)Cc3ccco3)C2)s1 | 3.88
107 | COCC(=O)N1CCO[C@H]2[C@H](OCc3cccnc3)CC[C@@H]21 | -2.01
108 | c1cc(CN2CCO[C@@H]3CNC[C@@H]32)cs1 | 9.22
109 | CC(C)CCn1c(=O)[nH]c2cn(-c3ccc(F)cc3)c(=O)n21 | 2.97
110 | O=C1[C@@H]2CC[C@@H](CN(C3CSCCSC3)C2)N1Cc1cscn1 | -15.1
111 | O=C1OCCN1CC(=O)N1C[C@@H]2CC[C@H]1CN(Cc1cscn1)C2 | -5.41
